AI-2 QS modul: Vibrio harveyi AI-2 quorum sensing modulation. Vibrio harveyi JMH597 AI-2 luminescence/OD600 ratio, 9 h; hits give low values; strain lacks LuxN and CqsS sensors; 0 = neutral-control median. activity change, % at 7.5 µM. 300,000 tested, 0.4% active. AID 2094; in the data active = activity change below about -75%, passing the limit was not always enough;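 also: luminescence divided by OD600 gain over 9 h not by final OD600 alone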
HIF act: HIF pathway transcriptional activation; AID 1910; activation, % at 7.5 µM (by protocol); U2OS HRE-luciferase reporter, luminescence; normalized: DMSO 0%, desferrioxamine 100%; 300,000 tested, 0.32% active;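 active = mean activation of at least 10% of the iron chelator positive control signal, with at least half of replicates also reaching 10%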
Yeast superoxide: lowers age-related superoxide in aged yeast cells; S. cerevisiae aged cells, superoxide DHE fluorescence; hits give low values; superoxide response (% of plate mean), % at 10 µM; 330,000 tested, 0.18% active;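 active = superoxide response under a set limit, about three screen SD below normal, cut at about 65% in these data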;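 also: yeast aged for seven days with compound at 30 °C before DHE staining; 100% = average MFI of all compound-treated wells on the plate with controls excluded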
V-ATPase pH: yeast V-ATPase proton transport regulation by pHLuorin; S. cerevisiae, pHLuorin cytosolic pH fluorescence; response, % at 10 µM; 350,000 tested, 0.37% active; in the data active = response mostly above about 7.3%, no sharp cut-off; inactive = mostly below about 5.4%; also: actives read high
NRP1-CendR mod: modulators of CendR peptide binding to human neuropilin-1 | O14786 | FAM-RPARPAR peptide binding to NRP-1, fluorescence polarization | inhibition, % at 25 µM | 360,000 tested, 0.85% active | AID 602438;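 active = inhibition or corrected inhibition above about 18%, plus a signal ratio from 0.5 to 1.5, limit read from the data, passing the limit was not always enough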
T cruzi inh: blocks replication of Trypanosoma cruzi; T. cruzi beta-gal in NIH3T3, luminescence, 90 h; inhibition, % (concentration not given with the values); 300,000 tested, 1.4% active; AID 1885;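 active = mean inhibition across valid replicates above about 55%, limit read from the data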;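 also: signal also drops with host cell toxicity which is not excluded here; 0% = plate median of DMSO wells and 100% = zero luminescence signal; higher percent means less beta-gal luminescence so fewer parasites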
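Assay system: NIH/3T3 host cells with β-galactosidase reporter T. cruzi; input: 5,000 host fibroblasts per well; compound: single 50 nL compound addition per well in DMSO; timing: ≥90 h infection period, 3 h prior cell attachment; measured by: GalScreen β-gal luminescence, detergent lysis, 60 min; evaluation: percent inhibition of parasite-derived β-gal signal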
The depositor's hits bear a star; / = no result given. Most compounds without a hit are left out; they make up all but 3% or so of the library.

SMILES	AI-2 QS modul	HIF act	Yeast superoxide	V-ATPase pH	NRP1-CendR mod	T cruzi inh
CC1=CC2/C=C(\C)CCC(O)C(O)/C=C/C(=O)C23C(=O)NC(CC(C)C)C3C1C (stereo not drawn)	10.9	2.3	103.9	3.9	-2.7	67.1*
CN1C[C@H](CO)C=C2c3cccc4[nH]cc(c34)C[C@H]21	-9.0	-0.7	97.9	3.3	45.9*	1.6
CCc1nc2ccc(Br)cc2c(=O)n1-c1ccccc1C(F)(F)F	17.0	0.2	102.4	1.6	3.4	-12.0
C[C@]12CCC3C(CC[C@H]4C[C@@H](O)CC[C@]34C)C1C[C@@H](O)C2=O (stereo partly drawn)	/	/	71.0	/	-5.0	/
Cc1ccccc1NC(=NCCCN1CC1)Nc1ccccc1C	/	/	/	-5.4	40.5*	/
COc1cccc(C(c2nnnn2-c2c(C)cccc2C)N2CCC(n3c(=O)[nH]c4ccccc43)CC2)c1OC (stereo not drawn)	/	/	/	/	4.1	/
O=[N+]([O-])c1cc(S(=O)(=O)c2ccc(O)c([N+](=O)[O-])c2)ccc1O	0.5	35.7*	115.7	-2.3	-4.8	3.2
O=C(Nc1nc(-c2ccccc2)c(-c2ccccc2)s1)c1ccc(S(=O)(=O)N(CCCl)CCCl)cc1	26.7	-0.4	116.4	3.7	-0.2	56.2*
O=C(c1cc(C(=O)NCc2ccccc2)c(=O)n(Cc2ccccc2)c1)c1cc(Br)ccc1O	9.7	-0.9	85.7	-0.1	-17.8	27.2
N#CC1=C(N)Oc2c(c(=O)oc3ccccc23)C1c1ccncc1 (stereo not drawn)	/	/	108.3	-3.6	-7.4	/
CCC1CN1P(=O)(Oc1ccc(Cl)cc1)N1CC1CC (stereo not drawn)	/	/	/	-2.0	33.7*	/
OC(CC#CCN1CCCCCC1)(c1ccccc1)C1CCCC1 (stereo not drawn)	5.6	1.8	93.8	-2.6	-2.9	23.0
COc1ccc2ccccc2c1CNCCc1ccccc1	13.2	-10.3	105.5	2.5	-6.0	11.1
N#CC1=C(N)Oc2c(c(=O)sc3ccccc23)C1c1cccnc1 (stereo not drawn)	3.2	1.9	104.8	-4.1	-14.4	76.8*
CCN(CC)c1ccc(N=Cc2c(O)n(-c3ccccc3)c(=O)[nH]c2=O)cc1	41.6	-0.2	103.0	2.4	-57.5	12.7
CCCc1nc2ccc(Br)cc2c(=O)n1-c1ccc([N+](=O)[O-])c(C(F)(F)F)c1	26.7	-0.8	98.7	-0.9	-1.2	55.5*
Cc1ccc(-c2cc(-c3ccccc3)cc(-c3ccccc3)[n+]2-c2ccccc2C(=O)O)cc1	-1.7	-0.3	111.0	-3.8	26.3*	45.2
CCC12C=CCN3CCC4(c5cc(Br)c(OC)cc5N(C)C4C(O)(C(=O)OC)C1OC(C)=O)C32 (stereo not drawn)	13.1	-1.2	99.5	4.4	6.7	8.6
CCOC(=O)c1c(NC(=O)c2c(N)n(CCCOC)c3nc4ccccc4nc23)sc2c1CCCC2	8.3	0.6	102.2	-0.7	5.9	64.0*
O=S(=O)(c1cc(Cl)cc(Cl)c1)N1Cc2cc(-c3ccccc3)ccc2-n2nncc2C1	/	/	/	/	23.2*	/
Nc1nonc1C(=O)N/N=C/c1ccc([N+](=O)[O-])o1	-83.9*	0.6	91.0	1.0	-6.8	-3.5
CN1CCN(c2ccc([N+](=O)[O-])c(N3CCCCC3)c2)CC1	18.0	0.2	84.0	3.6	6.3	79.5*
COc1ccc(CCNCc2ccc(SC)cc2)cc1	5.9	-0.1	75.1	/	/	60.5*
COc1ccc(CN2C(=O)NC(=O)/C(=C/c3ccc([N+](=O)[O-])s3)C2=O)cc1	85.6	0.6	129.7	132.8*	-115.2	17.5
CCOC(=O)c1nc2ccccc2c(=O)n1-c1cccc(C)c1	0.4	0.6	100.0	-3.2	18.4	-16.5
CCn1nc(-c2cccs2)nc2c(=O)n(C)c(=O)nc1-2	/	/	/	3.9	30.2*	/
C/C=C(\C)C(=O)N[C@@H](c1ccccc1)[C@@H](O)C(=O)O[C@H]1C[C@@]2(O)[C@@H](OC(=O)c3ccccc3)C3[C@](C)(C(=O)[C@H](O)C(=C1C)C2(C)C)[C@@H](O)C[C@H]1OC[C@@]31OC(C)=O (stereo partly drawn)	15.3	-0.7	78.4	2.8	12.3	53.1
CC(C)=CCSc1nnc([C@@H](N)Cc2c[nH]c3ccccc23)o1	13.1	18.0*	84.5	0.0	-0.2	3.1
COc1cc2c(c(OC)c1OC)-c1ccc(O)c(=O)cc1[C@@H](N)CC2	/	/	94.6	1.6	-0.5	/
C[C@]12CCC3C(CC[C@H]4C[C@H](O)CC[C@]34C)C1C[C@H](O)[C@H]2O (stereo partly drawn)	/	/	/	-2.2	1.8	/
